# Measured values from ChEMBL document CHEMBL1157507, “Design, synthesis, and evaluation of novel mutual prodrugs (hybrid drugs) of all-trans-retinoic acid and histone deacetylase inhibitors with enhanced anticancer activities in breast and prostate cancer cells in vitro” (J Med Chem, 2008).
# Tests used:
# [1] = test system: MDA-MB-231; experiment: Growth inhibition of human MDA-MB-231 cells after 5 days by MTT assay; format: functional; settings: MDA-MB-231, 120 h
# [2] = test system: PC-3; experiment: Growth inhibition of human PC3 cells after 5 days by MTT assay; format: functional; settings: PC-3, 120 h
# Summary of the method: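 PC-3 cells in RPMI 1640 with 10% FBS and 1% penicillin/streptomycin (37 °C, 5% CO2) were seeded at 2 × 10⁴/well and allowed to adhere 24 h. They were dosed over a concentration range in 10% DMSO/90% ethanol for 5 days, with drug and medium renewed on day 3. MTT (0.5 mg/mL) was added for 2 h, formazan dissolved in DMSO, and A560 read. Triplicate wells, ≥3 experiments; GI50 from nonlinear regression.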
# [3] = test system: MCF7; experiment: Growth inhibition of human tamoxifen-resistant MCF7 cells after 5 days by MTT assay; format: functional; settings: MCF7, 120 h
# [4] = test system: MCF7; experiment: Growth inhibition of human MCF7 cells after 5 days by MTT assay; format: functional; settings: MCF7, 120 h
# [5] = test system: Serum; experiment: Stability in 80% human serum in 0.02 M phosphate buffer at pH 7.2 after 24 hrs; format: ADME, cell-free; settings: pH 7.2, 24 h
# Summary of the method: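 Each agent was incubated 24 h at 37 °C in 80% human serum containing 20% 0.02 M phosphate buffer, pH 7.2. Samples were extracted and analysed by reverse-phase C18 HPLC with photodiode-array detection: 350 nm for ATRA and prodrugs, 245 nm for HDIs. The gradient ran from 20 mM ammonium acetate/methanol (50:50) to methanol at 0.8 mL/min.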
# [6] = test system: MCF7; experiment: Growth inhibition of human MCF7 cells expressing HOX-B7 after 5 days by MTT assay; format: functional; settings: MCF7, 120 h
# [7] = test system: MCF7; experiment: Growth inhibition of long-term letrozole cultured human MCF7 cells after 5 days by MTT assay; format: functional; settings: MCF7, 120 h
# [8] = test system: PC-3; experiment: Growth inhibition of human PC3 cells at 20 uM after 5 days by MTT assay; format: functional; settings: PC-3, 120 h
# Summary of the method: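 PC-3 cells in RPMI 1640 with 10% FBS were seeded at 2 × 10⁴/well, adhered 24 h, then given a single 20 µM concentration in 10% DMSO/90% ethanol for 5 days, with renewal on day 3. Growth was read by MTT (0.5 mg/mL, 2 h, formazan in DMSO, A560). Triplicate wells; at least three independent experiments.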
SMILES,GI50 [1] [µM],GI50 [2] [µM],GI50 [3] [µM],GI50 [4] [µM],Stability [5],GI50 [6] [µM],GI50 [7] [µM],inhibition at 20 µM [8] [%]
CC(=O)Nc1ccc(C(=O)Nc2ccccc2N)cc1 [TACEDINALINE],0.17,0.29,–,–,–,–,–,–
CCCC(=O)[O-].[Na+] [SODIUM BUTYRATE],> 1000,72.4,–,–,–,–,–,–
CC(=O)Nc1ccc(C(=O)Nc2ccccc2NC(=O)OCc2ccc(OC(=O)/C=C(C)/C=C/C=C(C)/C=C/C3=C(C)CCCC3(C)C)cc2)cc1,0.02,0.87,0.08,0.52,Stable,8.13,–,–
CCCC(=O)OCc1ccc(OC(=O)/C=C(C)/C=C/C=C(C)/C=C/C2=C(C)CCCC2(C)C)cc1,0.01,1.02,–,–,Stable,–,–,80
CC(=O)Nc1ccc(C(=O)Nc2ccccc2NC(=O)CNC(=O)OCOC(=O)/C=C(C)/C=C/C=C(C)/C=C/C2=C(C)CCCC2(C)C)cc1,0.63,4.27,0.17,0.25,Stable,1.2,–,–
CC1=C(/C=C/C(C)=C/C=C/C(C)=C/C(=O)O)C(C)(C)CCC1 [TRETINOIN],10.8,7.6,–,–,–,–,–,–

# The next lines start with results.
GI50 [1] [µM],GI50 [2] [µM],GI50 [3] [µM],GI50 [4] [µM],Stability [5],GI50 [6] [µM],GI50 [7] [µM],SMILES,inhibition at 20 µM [8] [%]
0.94,0.04,0.02,0.15,–,0.006,0.02,CC1=C(/C=C/C(C)=C/C=C/C(C)=C/C(=O)OCOC(=O)NCC(=O)Nc2ccccc2NC(=O)c2ccc(CNC(=O)OCc3cccnc3)cc2)C(C)(C)CCC1,–
–,–,–,–,Stable,–,–,NCC(=O)Nc1ccccc1NC(=O)c1ccc(CNC(=O)OCc2cccnc2)cc1,–
0.17,0.18,0.21,0.06,Stable,0.72,–,CC1=C(/C=C/C(C)=C/C=C/C(C)=C/C(=O)Oc2ccc(COC(=O)Nc3ccccc3NC(=O)c3ccc(CNC(=O)OCc4cccnc4)cc3)cc2)C(C)(C)CCC1,–
